{
  "source": "ChEMBL document CHEMBL1275447",
  "about": "(Antimicrob Agents Chemother, 2008)",
  "key": {"[1]": {"tested_on": "Pseudomonas aeruginosa", "test": "Antibacterial activity against Pseudomonas aeruginosa isolate 993 by microdilution method", "type": "functional"}, "[2]": {"tested_on": "Pseudomonas aeruginosa", "test": "Antibacterial activity against Pseudomonas aeruginosa isolate 869 by microdilution method", "type": "functional"}, "[3]": {"tested_on": "Pseudomonas aeruginosa", "test": "Antibacterial activity against Pseudomonas aeruginosa isolate 935 by microdilution method", "type": "functional", "outline": "(§1)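 CLSI broth microdilution in cation-adjusted Mueller-Hinton broth (20–25 mg/liter Ca, 10–12.5 mg/liter Mg). Standard inoculum 10⁵ CFU/ml, incubated in ambient air. Clinical hospital isolates.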"}, "[4]": {"tested_on": "Pseudomonas aeruginosa", "test": "Antibacterial activity against Pseudomonas aeruginosa isolate 1005 by microdilution method", "type": "functional", "outline": "as §1"}, "[5]": {"tested_on": "Pseudomonas aeruginosa", "test": "Antibacterial activity against Pseudomonas aeruginosa isolate 896 by microdilution method", "type": "functional"}, "[6]": {"tested_on": "Pseudomonas aeruginosa", "test": "Antibacterial activity against Pseudomonas aeruginosa isolate 927 by microdilution method", "type": "functional"}, "[7]": {"test": "fT>MIC in human infected with Pseudomonas aeruginosa isolate 1005 at 500 mg administered as 1 hr infusion", "type": "functional"}, "[8]": {"test": "fT>MIC in human infected with Pseudomonas aeruginosa isolate 927 at 500 mg administered as 1 hr infusion", "type": "functional"}, "[9]": {"test": "fT>MIC in human infected with Pseudomonas aeruginosa isolate 968 at 500 mg administered as 1 hr infusion", "type": "functional"}, "[10]": {"test": "fT>MIC in human infected with Pseudomonas aeruginosa isolate 886 at 500 mg administered as 4 hr infusion", "type": "functional"}, "[11]": {"test": "fT>MIC in human infected with Pseudomonas aeruginosa isolate 935 at 500 mg administered as 4 hr infusion", "type": "functional"}, "[12]": {"test": "fT>MIC in human infected with Pseudomonas aeruginosa isolate 1005 at 500 mg administered as 4 hr infusion", "type": "functional"}, "[13]": {"test": "fT>MIC in human infected with Pseudomonas aeruginosa isolate 906 at 500 mg administered as 4 hr infusion", "type": "functional"}, "[14]": {"test": "fT>MIC in human infected with Pseudomonas aeruginosa isolate 1036 at 500 mg administered as 4 hr infusion", "type": "functional"}, "[15]": {"test": "fT>MIC in human infected with Pseudomonas aeruginosa isolate 1006 at 500 mg administered as 4 hr infusion", "type": "functional"}, "[16]": {"test": "fT>MIC in neutropenic mouse infected with Pseudomonas aeruginosa isolate 1052 at 500 mg administered as 1 hr infusion", "type": "functional", "outline": "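Free-drug time above MIC simulated from one-compartment mouse serum PK (25.2% protein binding). The mice were cyclophosphamide-neutropenic and uranyl nitrate-renally impaired. Regimen was subcutaneous 10, 15, 2.5, 1.25, 0.5, 0.25 mg/kg at 0, 0.5, 2.5, 4, 5.5, 7 h, repeated every 8 h over 24 h.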"}, "[17]": {"test": "fT>MIC in neutropenic mouse infected with Pseudomonas aeruginosa isolate 1055 at 500 mg administered as 4 hr infusion", "type": "functional", "outline": "(§2)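 Mouse fT>MIC was modelled with first-order one-compartment serum PK and 25.2% binding. Mice were neutropenic (cyclophosphamide) with uranyl nitrate renal impairment. Subcutaneous doses were 5.5, 2.25, 4.5, 4.5, 4.5, 4.5, 0.75, 0.375 mg/kg at 0, 0.5, 1.5, 2.5, 3.5, 4.5, 6, 7.5 h per 8-h interval over 24 h.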"}, "[18]": {"test": "fT>MIC in neutropenic mouse infected with Pseudomonas aeruginosa isolate 935 at 500 mg administered as 4 hr infusion", "type": "functional", "outline": "as §2"}, "[19]": {"test": "fT>MIC in neutropenic mouse infected with Pseudomonas aeruginosa isolate 979 at 500 mg administered as 4 hr infusion", "type": "functional", "outline": "as §2"}, "[20]": {"test": "fT>MIC in neutropenic mouse infected with Pseudomonas aeruginosa isolate 1058 at 500 mg administered as 4 hr infusion", "type": "functional", "outline": "as §2"}, "[21]": {"test": "fT>MIC in neutropenic mouse infected with Pseudomonas aeruginosa isolate 931 at 500 mg administered as 4 hr infusion", "type": "functional", "outline": "as §2"}, "[22]": {"test": "fT>MIC in neutropenic mouse infected with Pseudomonas aeruginosa isolate 927 at 500 mg administered as 4 hr infusion", "type": "functional", "outline": "as §2"}, "[23]": {"test": "fT>MIC in neutropenic mouse infected with Pseudomonas aeruginosa isolate 968 at 500 mg administered as 4 hr infusion", "type": "functional", "outline": "as §2"}, "[24]": {"test": "Cmax in Pseudomonas aeruginosa ATCC 27853 infected neutropenic ICR mouse at 10 mg/kg, sc administered as single dose 2 hrs postinfection by HPLC", "type": "ADME, organism-based", "design": "dose 10 mg/kg, route subcutaneous", "settings": "in vivo", "outline": "(§3)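 Neutropenic mice (cyclophosphamide ip 150 and 100 mg/kg, 4 and 1 days before inoculation) with uranyl nitrate 5 mg/kg ip 3 days before, for renal impairment. Thigh infection with ATCC 27853 at 10⁶ CFU/ml, 0.1 ml per thigh. Single sc doses 2 h later. Intracardiac blood from 6–12 mice per time point, eight time points over 4 h. Serum assayed by HPLC (linear 0.5–40 μg/ml). One-compartment first-order fit.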"}, "[25]": {"test": "Cmax in Pseudomonas aeruginosa ATCC 27853 infected neutropenic ICR mouse at 50 mg/kg, sc administered as single dose 2 hrs postinfection by HPLC", "type": "ADME, organism-based", "design": "dose 50 mg/kg, route subcutaneous", "settings": "in vivo", "outline": "as §3"}, "[26]": {"test": "Half-life in Pseudomonas aeruginosa ATCC 27853 infected neutropenic ICR mouse at 150 mg/kg, sc administered as single dose 2 hrs postinfection", "type": "ADME, organism-based", "design": "dose 150 mg/kg, route subcutaneous", "settings": "in vivo", "outline": "as §3"}, "[27]": {"test": "Clearance in Pseudomonas aeruginosa ATCC 27853 infected neutropenic ICR mouse at 50 mg/kg, sc administered as single dose 2 hrs postinfection", "type": "ADME, organism-based", "design": "dose 50 mg/kg, route subcutaneous", "settings": "in vivo", "outline": "as §3"}, "[28]": {"test": "Clearance in Pseudomonas aeruginosa ATCC 27853 infected neutropenic ICR mouse at 150 mg/kg, sc administered as single dose 2 hrs postinfection", "type": "ADME, organism-based", "design": "dose 150 mg/kg, route subcutaneous", "settings": "in vivo", "outline": "as §3"}, "[29]": {"tested_on": "Pseudomonas aeruginosa", "test": "Antibacterial activity against Pseudomonas aeruginosa isolate at 8 to 16 ug/ml after 24 hrs", "type": "functional, organism-based"}},
  "note": "The source made the active and inactive calls. The rule behind the calls is not given here.",
  "data": [
    {"smiles": "C[C@@H](O)[C@H]1C(=O)N2C(C(=O)O)=C(S[C@@H]3CN[C@H](CNS(N)(=O)=O)C3)[C@H](C)[C@H]12", "note": "[DORIPENEM]", "values": [
      {"measurement": "MIC", "setting": "[1]", "value": 0.125, "unit": "µg/mL"},
      {"measurement": "MIC", "setting": "[2]", "value": 0.25, "unit": "µg/mL"},
      {"measurement": "MIC", "setting": "[3]", "value": 1, "unit": "µg/mL"},
      {"measurement": "MIC", "setting": "[4]", "value": 1, "unit": "µg/mL"},
      {"measurement": "MIC", "setting": "[5]", "value": 8, "unit": "µg/mL"},
      {"measurement": "MIC", "setting": "[6]", "value": 16, "unit": "µg/mL"},
      {"measurement": "fT>MIC", "setting": "[7]", "value": 55, "unit": "%"},
      {"measurement": "fT>MIC", "setting": "[8]", "value": 7.5, "unit": "%"},
      {"measurement": "fT>MIC", "setting": "[9]", "value": 7.5, "unit": "%"},
      {"measurement": "fT>MIC", "setting": "[10]", "value": 100, "unit": "%"},
      {"measurement": "fT>MIC", "setting": "[11]", "value": 80, "unit": "%"},
      {"measurement": "fT>MIC", "setting": "[12]", "value": 80, "unit": "%"},
      {"measurement": "fT>MIC", "setting": "[13]", "value": 65, "unit": "%"},
      {"measurement": "fT>MIC", "setting": "[14]", "value": 65, "unit": "%"},
      {"measurement": "fT>MIC", "setting": "[15]", "value": 0, "unit": "%"},
      {"measurement": "fT>MIC", "setting": "[16]", "value": 55, "unit": "%"},
      {"measurement": "fT>MIC", "setting": "[17]", "value": 95, "unit": "%"},
      {"measurement": "fT>MIC", "setting": "[18]", "value": 82.5, "unit": "%"},
      {"measurement": "fT>MIC", "setting": "[19]", "value": 70, "unit": "%"},
      {"measurement": "fT>MIC", "setting": "[20]", "value": 70, "unit": "%"},
      {"measurement": "fT>MIC", "setting": "[21]", "value": 52.5, "unit": "%"},
      {"measurement": "fT>MIC", "setting": "[22]", "value": 0, "unit": "%"},
      {"measurement": "fT>MIC", "setting": "[23]", "value": 0, "unit": "%"},
      {"measurement": "Cmax", "setting": "[24]", "value": 16300, "unit": "ng/mL"},
      {"measurement": "Cmax", "setting": "[25]", "value": 59700, "unit": "ng/mL"},
      {"measurement": "half-life", "setting": "[26]", "value": 26.4, "unit": "min"},
      {"measurement": "CL/F", "setting": "[27]", "value": 13.1, "unit": "mL/min/kg"},
      {"measurement": "CL/F", "setting": "[28]", "value": 14.2, "unit": "mL/min/kg"},
      {"measurement": "Activity", "setting": "[29]", "value": "inactive"}
    ]}
  ]
}
